These results are taken from PubChem BioAssay.

Active and inactive are the calls of the source.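 The calls were made as follows, unless noted: active = inhibition at or above 50% relative to wild type and mutant plate controls; inactive = inhibition below 50%.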

Experiment [1] in a line: inhibitors of TNFa-induced NFkB p65 translocation, primary screen, imaging, HUVEC, MLSMR starter and 10KST1 sets (AID 438;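 active = inhibition above 20% together with a positive visual image hit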;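 also: compound added about 3h40 before a 20 min TNFalpha stimulation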;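 as to inhibition: signal is the nuclear over cytoplasmic p65 intensity ratio per well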). The conditions noted are these: HUVEC TNFa-induced p65 nuclear translocation; cell count: measured here: nuclei count (cytotoxicity indicator), at 2.08 µM; inhibition: at 2 µM, stronger effect = higher value, 0% TNFa-plus-vehicle, 100% no-TNFa wells.
Experiment [2] in a line: inhibitors of E-selectin induction by TNFa, primary screen, imaging, HUVEC, immunofluorescence, MLSMR starter and 10KST1 sets (AID 487;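 active = visually confirmed hit in the image check and inhibition above 20%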;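 as to inhibition: signal is fraction of cell area covered by stained E-selectin grains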;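 as to nuclei count: 100% = median nuclei count of all wells on the same plate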). The note with it: HUVEC TNFalpha-induced E-selectin immunofluorescence imaging, at 2 µM; inhibition: stronger effect = higher value; nuclei count: measured here: cell number, toxicity.
Experiment [3] is described as follows: DUSP6 inhibitors restoring Erk phosphorylation by chemical complementation, primary imaging in DUSP6-transfected HeLa (AID 609;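 active = compounds giving at least 50% inhibition in the cell-based MKP-3 phosphatase rescue imaging test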;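 as to inhibition: phospho-Erk level distribution per well compared with pooled transfected vehicle control wells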). The conditions noted are these: HeLa MKP-3 transfected, phospho-Erk imaging KS statistic, at 10 µM, cells stimulated with TPA for 15 min.
For experiment [4], the target named is Dual specificity protein phosphatase 6 (Homo sapiens) (UniProt Q16828). Described as above. The note with it: HeLa MKP-3 transfected, phospho-Erk imaging KS statistic; at 10 µM; stronger effect = higher value; cells stimulated with TPA for 15 min.
Dual specificity protein phosphatase 6 (Homo sapiens), sequence (Q16828 whole entry, looked up): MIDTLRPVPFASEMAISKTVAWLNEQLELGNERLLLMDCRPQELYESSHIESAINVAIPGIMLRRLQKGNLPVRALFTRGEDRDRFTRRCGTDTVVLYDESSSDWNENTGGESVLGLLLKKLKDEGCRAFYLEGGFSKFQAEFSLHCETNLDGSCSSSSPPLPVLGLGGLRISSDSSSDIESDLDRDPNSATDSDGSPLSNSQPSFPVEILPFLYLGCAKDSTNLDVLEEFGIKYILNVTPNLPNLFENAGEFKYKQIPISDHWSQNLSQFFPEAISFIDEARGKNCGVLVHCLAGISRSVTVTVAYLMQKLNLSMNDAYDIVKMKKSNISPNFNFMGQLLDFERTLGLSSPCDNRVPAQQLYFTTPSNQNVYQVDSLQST
The target of experiment [5] is Voltage-gated potassium channel subunit beta-2 (Rattus norvegicus) (UniProt P62483). Kind of experiment: KvBeta enzyme negative modulators, primary screen, biochemical, NADPH fluorescence (AID 622;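 active = fluorescence slope higher than the sample average by over 3 SD, cut at about -0.22 in these data, passing the limit was not always enough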;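 also: slope of raw intensity against log time taken from 70 to 1610 s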). The conditions noted are these: recombinant KvBeta, 4-cyanobenzaldehyde reduction, at 10 µM, stronger effect = higher value.
Voltage-gated potassium channel subunit beta-2 (Rattus norvegicus), sequence (P62483 whole entry, looked up): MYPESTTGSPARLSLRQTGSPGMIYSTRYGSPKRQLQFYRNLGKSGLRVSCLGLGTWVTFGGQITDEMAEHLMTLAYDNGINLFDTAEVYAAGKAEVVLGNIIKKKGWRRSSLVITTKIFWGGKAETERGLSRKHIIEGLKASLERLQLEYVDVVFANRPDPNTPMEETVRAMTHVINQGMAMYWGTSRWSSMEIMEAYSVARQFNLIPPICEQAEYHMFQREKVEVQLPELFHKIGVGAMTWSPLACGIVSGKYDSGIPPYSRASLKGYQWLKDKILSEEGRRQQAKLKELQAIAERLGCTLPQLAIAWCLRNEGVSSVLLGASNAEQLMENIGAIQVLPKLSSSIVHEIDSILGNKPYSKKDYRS
Experiment [6] shares this target. Briefly: KvBeta positive modulators, primary screen, biochemical, NADPH fluorescence (AID 623;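 active = NADPH fluorescence slope more negative than the mean of all samples by about 3 SD, 99.7% confidence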;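 also: fluorescence intensity change per second fitted from 20 to 320 s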). The conditions noted are these: Recombinant KvBeta, NADPH fluorescence decrease slope, 10 min; at 10 µM; stronger effect = lower value.
The target in experiment [7] is Alpha-2C adrenergic receptor (Homo sapiens) (UniProt P18825). Kind of experiment: modulators of alpha2C/GIRK thallium flux, primary screen, cell-based, HEK293 alpha2C/GIRK1/2 (AID 624;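 active = fluorescence slope after compound addition differing from the mean of all screened samples at 99.7% confidence, in either direction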;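 also: slope of fluorescence ratio to pre-addition baseline per second over 15 to 24 s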). The note with it: thallium flux BTC fluorescence, at 10 µM, actives lie on both sides.
Alpha-2C adrenergic receptor (Homo sapiens), sequence (P18825 whole entry, looked up): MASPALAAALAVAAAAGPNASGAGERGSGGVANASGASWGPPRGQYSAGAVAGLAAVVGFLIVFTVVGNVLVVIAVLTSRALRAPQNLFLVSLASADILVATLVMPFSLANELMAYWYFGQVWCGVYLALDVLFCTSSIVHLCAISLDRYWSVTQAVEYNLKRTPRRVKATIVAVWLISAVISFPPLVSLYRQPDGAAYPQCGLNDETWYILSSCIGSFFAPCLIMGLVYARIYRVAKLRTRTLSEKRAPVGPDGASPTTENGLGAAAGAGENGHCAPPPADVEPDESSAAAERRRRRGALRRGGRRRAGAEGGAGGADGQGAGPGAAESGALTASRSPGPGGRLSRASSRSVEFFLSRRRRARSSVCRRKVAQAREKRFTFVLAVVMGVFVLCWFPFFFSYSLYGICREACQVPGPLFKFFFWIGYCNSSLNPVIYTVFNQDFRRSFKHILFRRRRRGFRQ
The nature of experiment [8]: inhibitors of larval lipid processing in zebrafish, primary screen, whole organism, PED6 fluorescence, gall bladder and intestine (AID 686;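 active = a full or partial loss of lipid-probe fluorescence in the fish gall bladder, intestine or both, judged by eye; inactive = no fluorescence loss, or compound toxic to the fish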;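 also: larvae 5 to 7 days old with five fish per well; signal comes from phospholipase A2 cleavage of quenched PED6 carried via bile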). The conditions noted are these: Zebrafish larvae PED6 lipid processing, fluorescence scoring; screened at 20 µM (by protocol). Put shortly: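 system = live zebrafish larvae aged 5-7 days, whole organism | probe or stimulus = ingested quenched lipid PED6 at 100 nM | doses = 20 µM single dose | timing = overnight exposure | detection = fluorescence microscopy with visual scoring of gall bladder and intestine | read-out = visual per-well fluorescence inhibition score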

Experiment [9] can be described thus: inhibitors of Chlamydomonas gravitaxis, primary screen, whole organism, Chlamydomonas reinhardtii, WT vs cilia-less mutant, absorbance, 96-well (AID 463189).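 Also: 0% = wild type cc124 cells in DMSO and 100% = ciliumless bld1 mutant cells.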 The note with it: OD600 absorbance, 2 days, at 10 µM, stronger effect = higher value.
[10] abbreviates: measured here: cell density z-score.
Setting [11] is: measured here: nuclear c-Myc green intensity z-score.
Where [12] appears, read: measured here: nuclear pErk red intensity z-score, stronger effect = higher value.

Take `CCOc1cccc(-c2nnc3sc(C4CCCCC4)nn23)c1`: the cell count in [1] stood at 683. The inhibition in experiment [1] is 1.1% (inactive); in [2] it was 16.2% (inactive); in [4], 15.5% (inactive); in experiment [9], 36.1% (inactive). This compound also registered a nuclei count in experiment [2] of 160%. The z-score was 1.83 in [3] (setting [10]), -1.11 in [3] (setting [11]) and -1.63 in [3] (setting [12]). The fluorescence slope in experiment [5] was -0.446 (inactive). Also, in [6], the NADPH fluorescence slope was -0.000139 (inactive). In addition, in experiment [7], the slope is 0.00527 (inactive). The outcome in experiment [8] was “inactive; toxic”.

For `CCOC(=O)c1ccc(NC(=O)Cn2nnc3ccccc32)cc1`, the cell count in experiment [1] came out at 333. Also, the inhibition in experiment [1] is -8.2% (inactive); in experiment [2], -17.3% (inactive); in experiment [4], 7.48% (inactive); in [9], 37.7% (inactive). This compound came in with a nuclei count in [2] of 84.8%. Moreover, the z-score is 0.667 in experiment [3] (setting [10]), 0.595 in [3] (setting [11]) and -0.72 in [3] (setting [12]). In addition, the fluorescence slope in experiment [5] was -0.538 (inactive). For the same compound, in experiment [6], the NADPH fluorescence slope is -0.000163 (inactive). Also, the slope in [7] was 0.0051 (inactive). Also, in experiment [8], the outcome was inactive.

In the case of `COc1ccccc1-n1c(=O)c2c3c(sc2n2c(SC)nnc12)CCC3`, the cell count in experiment [1] was found to be 612. For the same compound, the inhibition was -29% (inactive) in experiment [1], -100% (inactive) in experiment [2], -0.608% (inactive) in [4] and 16.5% (inactive) in [9]. This compound also returned a nuclei count in [2] of 169%. Also, the z-score was -1.08 in experiment [3] (setting [10]), -0.0482 in experiment [3] (setting [11]) and 1.7 in [3] (setting [12]). The fluorescence slope in [5] was -0.367 (inactive). Further, the NADPH fluorescence slope in experiment [6] is -5.4e-05 (inactive). Further, in experiment [7], the slope was 0.00462 (inactive). The compound was classed as inactive in [8].

Regarding `COc1cccc(C(=O)N2CCN(S(=O)(=O)Cc3ccccc3)CC2)c1OC`, the cell count in experiment [1] was 424. Besides, the inhibition in experiment [1] is -16.3% (inactive); in experiment [2] it was -254% (inactive); in experiment [4] it was 12.7% (inactive); in [9], 17.5% (inactive). In experiment [2], the nuclei count stood at 195%. In addition, the z-score was 0.309 in [3] (setting [10]), -0.845 in [3] (setting [11]) and -0.459 in [3] (setting [12]). The fluorescence slope in [5] is -0.291 (inactive). In addition, in experiment [6], the NADPH fluorescence slope is 1.9e-05 (inactive). Moreover, the slope in experiment [7] was 0.00419 (inactive). In experiment [8], the compound was called inactive.

For `Cn1c2ccccc2c2nn(-c3ccccc3)c(=O)cc21`, in experiment [1], the cell count was 304. In addition, the inhibition in experiment [1] was -5% (inactive); in experiment [2], -28.5% (inactive); in [4] it was -8.59% (inactive); in [9], -13.4% (inactive). Further, in experiment [2], the nuclei count was 94.5%. For the same compound, the z-score is -1.04 in experiment [3] (setting [10]), 0.853 in experiment [3] (setting [11]) and -0.375 in experiment [3] (setting [12]). Also, the fluorescence slope in experiment [5] is -0.441 (inactive). For the same compound, the NADPH fluorescence slope in experiment [6] was -0.000115 (inactive). Also, the slope in experiment [7] is 0.00467 (inactive). The compound was classed as inactive in experiment [8].

In the case of `COc1ccc(NC2CC(=O)N(C)C2=O)cc1` (stereo unspecified), the cell count in experiment [1] was 334. In addition, the inhibition in [1] is -4.4% (inactive); in experiment [2], 15% (inactive); in experiment [4], 7.42% (inactive); in experiment [9], 30.2% (inactive). In experiment [2], this compound had a nuclei count of 92.4%. For the same compound, the z-score is -0.811 in [3] (setting [10]), 0.0749 in experiment [3] (setting [11]) and 1.77 in experiment [3] (setting [12]). Moreover, in experiment [5], the fluorescence slope is -0.424 (inactive). In addition, the NADPH fluorescence slope in experiment [6] is 1.4e-05 (inactive). Also, the slope in experiment [7] was 0.00509 (inactive). For the same compound, the outcome in experiment [8] was inactive.

As for `COCCNc1nc2c(c(=O)n(Cc3ccc(OC)cc3)c(=O)n2C)n1C`, in experiment [1], the cell count worked out at 357. In addition, the inhibition was -17.8% (inactive) in experiment [1], -26.3% (inactive) in experiment [2], 4.37% (inactive) in experiment [4] and 15.2% (inactive) in experiment [9]. This compound also registered a nuclei count in experiment [2] of 128%. The z-score was 0.697 in [3] (setting [10]), 0.778 in experiment [3] (setting [11]) and -0.00517 in experiment [3] (setting [12]). The fluorescence slope in [5] is -0.32 (inactive). Moreover, the NADPH fluorescence slope in experiment [6] is 7.3e-06 (inactive). The slope in experiment [7] was 0.00535 (inactive). Further, the compound was classed as inactive in experiment [8].

A word on the inhibition: it is the drop in the measured response relative to a control, in per cent.
